Legend:
[1] = system: HCT-15; assay: Antiproliferative activity against human HCT15 cells after 24 hrs by WST-1 assay; format: functional, cell-based; conditions: HCT-15, 24 h
Summary of the method: (§1)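 WST-1 viability assay. Cells seeded at 5 × 10^3 per well and grown 24 h, then given lissoclibadins at 0.1−40 μM (etoposide 1.0−100 μM) in triplicate for 24 h. WST-1 added and absorbance read 4 h later at 450 nm, background subtracted at 650 nm. Viability expressed as % of control; IC50 taken as 50% inhibition of viability. Three experiments, mean ± SD.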

[2] = system: HeLa S3; assay: Antiproliferative activity against human HeLaS3 cells after 24 hrs by WST-1 assay; format: functional, cell-based; conditions: HeLa S3, 24 h; summary of the method: as §1

Compound	IC50 [1]	IC50 [2]
COc1c(OC)c2c(c(CCN(C)C)c1SC)Sc1c(OC)c(OC)c(SC)c(CCN(C)C)c1S2 [LISSOCLIBADIN 3]	13.2 µM	16 µM
COc1cc(CCN(C)C)c2sc3c(O)c(OC)cc(CCN(C)C)c3ssc2c1O [LISSOCLIBADIN 4]	17.2 µM	17.8 µM
